Assay results from ChEMBL document CHEMBL3286094, “Synthesis and biological evaluation of novel bisbenzimidazoles as Escherichia coli topoisomerase IA inhibitors and potential antibacterial agents” (J Med Chem, 2014).
≈ marks a conversion by molar mass, not a printed value.

Legend:
[1] = Inhibition of Escherichia coli DNA topoisomerase-1A using supercoiled pHOT1 plasmid DNA as substrate assessed as inhibition of DNA relaxation after 30 mins by agarose gel electrophoresis
How it was run: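 Supercoiled plasmid DNA incubated with E. coli Topo IA in the presence of compound at […]. Relaxation products were resolved by electrophoresis on 1% agarose gel.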

Escherichia coli [2] = test: Antibacterial activity against Escherichia coli DH5[alpha] assessed as growth inhibition after 18 to 24 hrs by broth microdilution method; format: functional
Escherichia coli [3] = test: Antibacterial activity against Escherichia coli ATCC 25922 assessed as growth inhibition after 18 to 24 hrs by broth microdilution method; format: functional
Escherichia coli [4] = test: Bactericidal activity against Escherichia coli DH5[alpha] by agar plating method; format: functional
Escherichia coli [5] = test: Bactericidal activity against Escherichia coli ATCC 25922 by agar plating method; format: functional

Compound | IC50 [1] [µM] | MIC50 (Escherichia coli [2]) [µg/mL] | MIC90 (Escherichia coli [2]) [µg/mL] | MIC50 (Escherichia coli [3]) [µg/mL] | MIC90 (Escherichia coli [3]) [µg/mL] | MBC (Escherichia coli [4]) [µg/mL] | MBC (Escherichia coli [5]) [µg/mL]
CCOc1ccc(-c2nc3ccc(-c4nc5ccc(N6CCN(CCNC(=O)C(F)(F)F)CC6)cc5[nH]4)cc3[nH]2)cc1 | 50.8 | 16 (≈ 27.7 µM) | 22.5 (≈ 39 µM) | 10.4 (≈ 18 µM) | 20.8 (≈ 36 µM) | 32 (≈ 55.4 µM) | 32 (≈ 55.4 µM)
COc1ccc(-c2nc3ccc(-c4nc5ccc(N6CCN(c7ccc(F)cc7)CC6)cc5[nH]4)cc3[nH]2)cc1OC | > 50 | > 128 | – | > 128 | – | – | –
O=C(NCCN1CCN(c2ccc3nc(-c4ccc5nc(-c6ccc(O)cc6)[nH]c5c4)[nH]c3c2)CC1)C(F)(F)F | 45.8 | > 128 | – | > 128 | – | – | –
Oc1ccc(-c2nc3ccc(-c4nc5ccc(N6CCN(c7ccncc7)CC6)cc5[nH]4)cc3[nH]2)cc1 | > 50 | > 128 | – | > 128 | – | – | –
Oc1ccc(-c2nc3ccc(-c4nc5ccc(N6CCN(c7ccccc7)CC6)cc5[nH]4)cc3[nH]2)cc1 | 60.3 | > 128 | – | > 128 | – | – | –
Oc1ccc(-c2nc3ccc(-c4nc5ccc(N6CCN(c7ncccn7)CC6)cc5[nH]4)cc3[nH]2)cc1 | > 50 | > 128 | – | > 128 | – | – | –
CCOc1ccc(-c2nc3ccc(-c4nc5ccc(N6CCN(c7ccncc7)CC6)cc5[nH]4)cc3[nH]2)cc1 | > 50 | > 128 | – | > 128 | – | – | –

Now those with a lower IC50 [1], led by results:

IC50 [1] [µM] | MIC50 (Escherichia coli [2]) [µg/mL] | MIC90 (Escherichia coli [2]) [µg/mL] | MIC50 (Escherichia coli [3]) [µg/mL] | MIC90 (Escherichia coli [3]) [µg/mL] | Compound | MBC (Escherichia coli [4]) [µg/mL] | MBC (Escherichia coli [5]) [µg/mL]
20.8 | > 128 | – | > 128 | – | CCCN1CCN(c2ccc3nc(-c4ccc5nc(-c6ccc(O)cc6)[nH]c5c4)[nH]c3c2)CC1 | – | –
5.8 | 64 (≈ 146 µM) | 121 (≈ 276 µM) | > 128 | – | CCN1CCN(c2ccc3nc(-c4ccc5nc(-c6ccc(O)cc6)[nH]c5c4)[nH]c3c2)CC1 | 128 (≈ 292 µM) | –
4.7 | 128 (≈ 255 µM) | – | > 128 | – | Nc1ccc(N2CCN(c3ccc4nc(-c5ccc6nc(-c7ccc(O)cc7)[nH]c6c5)[nH]c4c3)CC2)cc1 | – | –
20.4 | > 128 | – | > 128 | – | N#Cc1ccccc1N1CCN(c2ccc3nc(-c4ccc5nc(-c6ccc(O)cc6)[nH]c5c4)[nH]c3c2)CC1 | – | –
8 | 64 (≈ 133 µM) | – | > 128 | – | CN(C)CCN1CCN(c2ccc3nc(-c4ccc5nc(-c6ccc(O)cc6)[nH]c5c4)[nH]c3c2)CC1 | – | –
3.8 | > 128 | – | > 128 | – | COc1ccc(-c2nc3ccc(-c4nc5ccc(N6CCN(c7ccccc7)CC6)cc5[nH]4)cc3[nH]2)cc1OC | – | –
20.3 | > 128 | – | > 128 | – | COc1ccc(-c2nc3ccc(-c4nc5ccc(N6CCN(c7ccc(N)cc7)CC6)cc5[nH]4)cc3[nH]2)cc1OC | – | –
3 | 128 (≈ 244 µM) | – | 128 (≈ 244 µM) | – | COc1ccc(-c2nc3ccc(-c4nc5ccc(N6CCN(CCN(C)C)CC6)cc5[nH]4)cc3[nH]2)cc1OC | – | –
3.76 | > 128 | – | > 128 | – | COc1ccc(-c2nc3ccc(-c4nc5ccc(N6CCN(c7ccccc7C#N)CC6)cc5[nH]4)cc3[nH]2)cc1OC | – | –
20.3 | > 128 | – | > 128 | – | Oc1ccc(-c2nc3ccc(-c4nc5ccc(N6CCN(c7ccc(F)cc7)CC6)cc5[nH]4)cc3[nH]2)cc1 | – | –
12.3 | – | – | 16 (≈ 33.2 µM) | 14.8 (≈ 30.7 µM) | CCN1CCN(c2ccc3nc(-c4ccc5nc(-c6ccc(OC)c(OC)c6)[nH]c5c4)[nH]c3c2)CC1 | 16 (≈ 33.2 µM) | 32 (≈ 66.3 µM)
